Results as given in ChEMBL document CHEMBL1147135, “9-(2-C-Cyano-2-deoxy-beta-D-arabino-pentofuranosyl)guanine, a potential antitumor agent against B-lymphoma infected with Kaposi's sarcoma-associated herpesvirus” (J Med Chem, 2007).
Calls of active or inactive are those of the source. The rule behind the calls is not given here.

Experiments:
[1] = Cytotoxicity against DG75 cells after 120 hrs by MTT assay; format: cell-based; settings: Homo sapiens, DG-75, 120 h
Outline: (§1)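 KSHV-positive PEL lines (BC2, BC3) and herpesvirus-negative B-lymphoma DG75 exposed to varying nucleoside concentrations for 120 h, then cell viability assay; OD 560 nm, untreated cells of each line set as 100%. Six replicate wells per experiment; IC50 as mean ± SD of three separate experiments.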

Human gammaherpesvirus 8 [2] = test: Cytotoxicity against Kaposi's sarcoma-associated herpesvirus infected BC2 cells after 120 hrs by MTT assay; format: functional, organism-based; settings: Human gammaherpesvirus 8, BC-2, 120 h; outline: as §1
Human gammaherpesvirus 8 [3] = test: Cytotoxicity against Kaposi's sarcoma-associated herpesvirus infected BC3 cells after 120 hrs by MTT assay; format: functional, organism-based; settings: Human gammaherpesvirus 8, BC-3, 120 h; outline: as §1
Human gammaherpesvirus 8 [4] = test: Cytotoxicity against Kaposi's sarcoma-associated herpesvirus infected BC3 cells in presence of 50 uM thymidine after 72 hrs; format: functional, organism-based; settings: BC-3
Outline: (§2)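 BC3 cells seeded at 10⁴ cells/mL, given graded compound concentrations plus one common nucleoside (final 50 µM) added simultaneously, in triplicate; 3 days (72 h) at 37 °C, humidified 5% CO₂; growth inhibition read by MTT assay.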

Human gammaherpesvirus 8 [5] = test: Cytotoxicity against Kaposi's sarcoma-associated herpesvirus infected BC3 cells in presence of 50 uM adenosine after 72 hrs; format: functional, organism-based; settings: BC-3; outline: as §2
BC-3 = test: Inhibition of RNA synthesis in KSHV infected BC3 cells assessed as [3H]guanosine incorporation after 1 hr; format: functional, Homo sapiens
Outline: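 BC3 cells (2.5 × 10⁵ cells/mL) cultured 24 h, then compound added for 1 h; before harvest, 30 min pulse label with [³H]thymidine for DNA or tritiated ribonucleoside for RNA (guanosine in text, uridine in legend); synthesis measured as radiolabel incorporation.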

Structure (SMILES): N#C[C@H]1[C@H](O)[C@@H](CO)O[C@H]1n1cnc2cnc(N)nc21
- IC50 [1]: > 15 µM
- IC50 (Human gammaherpesvirus 8 [2]): > 15 µM
- IC50 (Human gammaherpesvirus 8 [3]): > 15 µM

Structure (SMILES): N#C[C@H]1[C@H](O)[C@@H](CO)O[C@H]1n1cnc2c(N)ncnc21
- IC50 [1]: > 15 µM
- IC50 (Human gammaherpesvirus 8 [2]): > 15 µM
- IC50 (Human gammaherpesvirus 8 [3]): > 15 µM

Structure (SMILES): N#C[C@H]1[C@H](O)[C@@H](CO)O[C@H]1n1cnc2c(Cl)nc(N)nc21
- IC50 [1]: > 15 µM
- IC50 (Human gammaherpesvirus 8 [2]): 1.73 µM
- IC50 (Human gammaherpesvirus 8 [3]): 1.48 µM

Structure (SMILES): COc1nc(N)nc2c1ncn2[C@@H]1O[C@H](CO)[C@@H](O)[C@@H]1C#N
- IC50 [1]: > 15 µM
- IC50 (Human gammaherpesvirus 8 [2]): 1.51 µM
- IC50 (Human gammaherpesvirus 8 [3]): 0.79 µM

Structure (SMILES): N#C[C@H]1[C@H](O)[C@@H](CO)O[C@H]1n1cnc2c(O)nc(N)nc21
- IC50 [1]: > 15 µM
- IC50 (Human gammaherpesvirus 8 [2]): 7.61 µM
- Activity (Human gammaherpesvirus 8 [4]): inactive
- Activity (Human gammaherpesvirus 8 [5]): inactive
- IC50 (Human gammaherpesvirus 8 [3]): 1.14 µM
- Inhibition (BC-3): 80%

Structure (SMILES): O=c1[nH]c(=O)n([C@H]2C[C@H](O)[C@@H](CO)O2)cc1/C=C/Br [BRIVUDINE]
- IC50 [1]: > 15 µM
- IC50 (Human gammaherpesvirus 8 [2]): > 15 µM
- IC50 (Human gammaherpesvirus 8 [3]): > 15 µM

Structure (SMILES): Nc1nc2c(ncn2COCCO)c(=O)[nH]1 [ACYCLOVIR]
- IC50 [1]: > 100 µM
- IC50 (Human gammaherpesvirus 8 [2]): > 100 µM
- IC50 (Human gammaherpesvirus 8 [3]): > 100 µM

Structure (SMILES): N#C[C@@H]1[C@H](O)[C@@H](CO)O[C@H]1n1cnc2c(=O)[nH]c(N)nc21
- IC50 [1]: > 15 µM
- IC50 (Human gammaherpesvirus 8 [2]): 2.61 µM
- IC50 (Human gammaherpesvirus 8 [3]): 1.73 µM

Structure (SMILES): N#C[C@H]1[C@H](O)[C@@H](CO)O[C@H]1n1ccc(N)nc1=O [TAS-109]
- IC50 [1]: 0.21 µM
- IC50 (Human gammaherpesvirus 8 [2]): 0.13 µM
- IC50 (Human gammaherpesvirus 8 [3]): 0.23 µM

Structure (SMILES): N#C[C@H]1[C@H](O)[C@@H](CO)O[C@H]1n1cnc2c(N)nc(N)nc21
- IC50 [1]: > 15 µM
- IC50 (Human gammaherpesvirus 8 [2]): 1.56 µM
- IC50 (Human gammaherpesvirus 8 [3]): 0.47 µM

Structure (SMILES): Nc1nc2c(ncn2COC(CO)CO)c(=O)[nH]1 [GANCICLOVIR]
- IC50 [1]: > 100 µM
- IC50 (Human gammaherpesvirus 8 [2]): 81 µM
- IC50 (Human gammaherpesvirus 8 [3]): 70 µM
